Assay outcomes as filed in PubChem.
An excerpt weighted towards active compounds, which were near 7.6% of everything screened.
HEK293 NFkB inh: lowers PMA/ionomycin-induced NF-kB signal in HEK293 cells; 0.21% of 62,000 active; inhibition, % at 3 µM; HEK-293 NF-kB luciferase reporter, luminescence;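 active = inhibition above the mean of all tested compounds plus 3 SD, cut at about 40% in these data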
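Signal: luciferase luminescence; Material: HEK-293 cells with stable firefly luciferase reporter driven by four HIV NF-kB elements; Probe or stimulus: PMA with ionomycin; Replication: tested once; Times: 1 h compound pretreatment, then 16 h stimulation at 37 °C, 5% CO2; Benchmarks: DMSO and 10 µM reference inhibitor; Evaluation: per-plate % inhibition versus controls.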
M1 agonist: M1 muscarinic receptor agonism. CHO-M1 cells, Fluo-4 calcium fluorescence, agonist mode; active compounds read high. B-score at 10 µM. 3% of 64,000 active. AID 626;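 active = fluorescence rise, raw or as B-score row- and column-corrected plate score, outside the 99.7% band of its plate's samples, either direction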
Jurkat viability: reduces viability or proliferation of Jurkat cells. inhibition, % at 4 µM. Jurkat E6.1 viability, ATP luminescence, 48 h. 1.2% of 56,000 active;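 active = inhibition above the mean inhibition of all tested compounds plus 3 SD, cut at about 28% in these data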
D1 allo mod: allosteric modulators of human D1 dopamine receptor. HEK293 D1, CRE-luciferase, dopamine EC30 potentiation; actives deviate in either direction. B-score at 10 µM. AID 641. 5.9% of 58,000 active. P21728;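 active = luminescence count or its row- and column-corrected plate score outside the 99.7% band of the plate's sample wells, on either side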
Target sequence (P21728 whole entry, looked up): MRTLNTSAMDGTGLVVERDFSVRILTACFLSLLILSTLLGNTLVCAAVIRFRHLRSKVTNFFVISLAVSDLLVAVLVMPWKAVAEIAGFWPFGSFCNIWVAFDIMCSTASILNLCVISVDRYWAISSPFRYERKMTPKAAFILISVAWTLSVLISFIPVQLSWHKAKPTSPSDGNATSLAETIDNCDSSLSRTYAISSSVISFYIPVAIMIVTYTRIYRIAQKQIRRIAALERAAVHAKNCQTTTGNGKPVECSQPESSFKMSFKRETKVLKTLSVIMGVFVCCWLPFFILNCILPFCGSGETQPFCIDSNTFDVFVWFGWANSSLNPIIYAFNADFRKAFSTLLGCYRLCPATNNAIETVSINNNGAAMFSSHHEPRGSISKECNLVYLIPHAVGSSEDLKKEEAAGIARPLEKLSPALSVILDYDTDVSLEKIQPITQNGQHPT
M1 antagonist: M1 muscarinic receptor (rat) antagonism | CHO-M1 cells, Fluo-4 calcium, ACh EC80 antagonist mode; active compounds read low | P08482 | B-score at 10 µM | 3.4% of 64,000 active | AID 628;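 active = calcium fluorescence response, raw or row-and-column corrected B-score, differing from the plate sample mean either way at a set confidence level, mostly lower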
DAT uptake mod: human DAT dopamine uptake with cocaine, either direction | LLC-PK1 hDAT cells, [14C]-dopamine uptake with cocaine IC80; actives deviate in either direction | Q01959 | B-score at 10 µM | 1.3% of 110,000 active;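 active = Z score or B-score, a plate-position-corrected score, falls beyond the plate's 99.7% confidence bounds, in either direction; inactive = both scores lie inside the 99.7% bounds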
D1 mod confirm: D1 receptor (human) allosteric modulation, confirmed; HEK293 D1 CRE-luciferase, dopamine EC30 potentiation; active compounds read high; luminescence at 10 µM; 88% of 2,200 active; AID 642; shares compounds with D1 allo mod;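 active = luminescence in either of two replicates above the same-plate mean plus 3 SD of the low-dose dopamine control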
D1 ag no DA: D1 (human) signaling in absence of dopamine; 0.8% of 1,900 active; shares compounds with D1 allo mod; luminescence at 10 µM; HEK293 D1 CRE-luciferase, luminescence, no dopamine; active compounds read high; in the data active = luminescence above about 3900
Isoprot counter: alters isoproterenol CRE-luciferase response in HEK293 cells; calls only at 10 µM; shares compounds with D1 allo mod; HEK293 D1 CRE-luciferase, isoproterenol EC30 counter-screen; 63% of 2,200 active;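 active = luminescence in either replicate above plate mean of wells with a partly effective reference agonist dose plus 3 SD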;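 note: isoproterenol raises cAMP through native beta-adrenoceptor Gs so signal bypasses D1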
A number is an active result; 0 = inactive; - = no result shown; + = active, no number.

SMILES	HEK293 NFkB inh	M1 agonist	Jurkat viability	D1 allo mod	M1 antagonist	DAT uptake mod	D1 mod confirm	D1 ag no DA	Isoprot counter
COc1ccc2c(c1)OC1(C)CC2C(C(=O)c2ccccc2OC)C(=O)N1 (stereo not drawn)	0	0	0	0	0	-	-	-	-
O=C(CCC(=O)Nc1nnc(C2CCCCC2)s1)NCc1cccs1	0	0	0	3.8	0	0	0	0	0
NC(=O)C1CCN(c2nc(-c3ccccc3)nc3ccccc23)CC1	0	0	0	15.4	0	0	24116	0	+
NC(=O)COc1ccc(NC(=O)OCc2ccccc2)cc1	0	0	0	5.64	0	0	10828	0	0
COc1ccc(-c2nc(C#N)c(NC(C)c3ccccc3)o2)cc1OC (stereo not drawn)	0	0	0	6.81	0	-	12956	-	0
CC(C)CN1CN(S(=O)(=O)c2cccs2)c2nc3ccccc3nc21	0	0	0	11.4	0	0	18664	0	+
C=C(C)c1cccc(C(C)(C)NC(=O)NCC2COCCO2)c1 (stereo not drawn)	0	-	0	0	-	0	-	-	-
COc1ccc(C(=O)CSc2nc3nc(C)cc(C)n3n2)cc1OC	0	0	0	11	0	0	20980	0	+
Fc1ccc(-c2nnc3ccc(N4CCCC4)nn23)cc1	0	0	0	8.28	0	0	11900	0	+
O=C(C1CC1)N1CCc2cc(S(=O)(=O)N(CCO)Cc3ccccc3)ccc21	0	0	0	4.2	0	0	15244	0	+
Cc1cc(C)n(-c2nc3ccccc3nc2Nc2ccc(CC(=O)O)cc2)n1	0	0	0	21.4	0	0	7376	0	0
Cc1onc(-c2ccccc2Cl)c1C(=O)Nc1ccc(-n2nncc2C(C)(C)C)cc1	0	0	-	-	0	0	-	-	-
N#C/C(=C/c1ccc(N2CCCCCC2)o1)c1cccc(F)c1	-	-	-	-	-	0	-	-	-
Cc1ccn2cc(CCNC(=O)c3ccc(Br)o3)nc2c1	0	0	0	0	0	0	-	-	-
COC(=O)C1=C(C(=O)OC)SC2(S1)C(C(=O)OC)=C(C(=O)OC)SC1=C2c2cc(C)ccc2NC1(C)C	-	-	-	-	-	0	-	-	-
CCSc1nncn1/N=C/c1ccc(OC)c(OC)c1	0	0	0	8.3	0	0	15592	0	+
Cc1ccccc1CN1C(=O)C2(OCCCO2)c2ccccc21	0	0	-	0	0	0	-	-	-
Clc1ccc(-c2ccnc(Oc3ccc4ccccc4c3)n2)cc1	-	-	-	-	-	0	-	-	-
Cc1nnc(NC(=O)CSc2nnc(Cc3cccn3C)n2-c2cccc(C(F)(F)F)c2)s1	0	0	0	3.4	0	0	0	0	0
CC(=O)N1CCC2(CC1)C(C#N)=C(N)Oc1c2sc2nc(C)cc(C)c12	0	0	0	4.9	0	0	14572	0	0
CC(=O)COC(=O)c1cccc(N2C(=O)C3C4C=CC(C4)C3C2=O)c1 (stereo not drawn)	0	0	0	0	0	0	-	-	-
Cc1ccc(-n2nnnc2-c2ccco2)cc1	-	-	-	-	-	0	-	-	-
O=C(c1ccco1)N1CCN(S(=O)(=O)c2ccc3c(c2)CCN3C(=O)C2CCC2)CC1	0	0	0	2.6	0	0	11588	0	+
Nn1c(COc2ccccc2)nnc1SCC(=O)O	0	0	0	0	0	0	-	-	-
COc1ccc(-c2nnn(CC(=O)N(C3CCCC3)C(C)C(=O)NC3CCCC3)n2)cc1OC (stereo not drawn)	0	0	0	3.63	0	0	6476	-	0
SMILES	HEK293 NFkB inh	M1 agonist	Jurkat viability	D1 allo mod	M1 antagonist	DAT uptake mod	D1 mod confirm	D1 ag no DA	Isoprot counter
CCOc1cc2nc(-c3ccc(OC)c(OC)c3)nc(N3CCOCC3)c2cc1OC	-	0	-	13	0	0	10492	0	+
CSc1nc(SC)c2c3c(oc2n1)COC(C)(C)C3	0	0	0	0	0	-	-	-	-
CCOC(=O)CSc1nnc(-c2cccs2)n1-c1ccccc1	0	0	0	0	0	0	-	-	-
COC(=O)c1cc(NC(=O)CCc2c(C)nc3ncnn3c2C)cc(C(=O)OC)c1	0	0	0	5.2	0	0	0	-	0
CCOC(=O)c1[nH]c2ccccc2c1NC(=O)C(C)(C)C	0	0	0	4.5	0	0	7700	0	0
CCOC(=O)c1[nH]c2ccccc2c1NC(C)=O	0	0	0	0	0	0	-	-	-
COc1ccc(NC(=O)CN(C)C(=O)c2ccc(C)s2)cc1	-	-	-	-	-	0	-	-	-
CCCn1c(CCc2ccccc2)nnc1SCC(=O)N1CCOCC1	0	0	0	3.23	0	0	0	0	0
Cc1nc2ccccc2c2oc(C(=O)N3CCC(N4CCCCC4)CC3)cc12	0	0	0	0	0	0	-	-	-
CCCc1nc(NCc2ccncc2)c2nnn(Cc3ccccc3F)c2n1	0	0	0	6.9	0	-4.2	7368	0	0
Cc1cccc(Oc2ccc(C(=O)NC3CCSC3=O)cn2)c1C (stereo not drawn)	-	-	-	-	-	0	-	-	-
COc1cccc(C2C(C(=O)c3sc(C)nc3C)=C(O)C(=O)N2CCN2CCOCC2)c1 (stereo not drawn)	0	0	0	0	0	0	-	-	-
CCCc1nc2scc(-c3ccccc3)c2c(=O)n1N	0	0	0	5.96	0	0	8892	0	0
CCOC(=O)N1CCN(S(=O)(=O)c2ccc3c(c2)CCN3C(=O)C2CCC2)CC1	0	0	0	3.3	0	0	7472	0	0
Cn1c(=O)n(CC(=O)O)c(=O)c2c1nc1n2CCS1	0	0	0	5.72	0	0	0	0	0
COc1ccc(OC)c(C2C(C#N)=C(N)Oc3cc(N)ccc32)c1 (stereo not drawn)	0	0	0	0	0	0	-	-	-
Nc1[nH]nc2nc(N3CCCC3)nc(-c3ccccc3)c12	0	0	-	15	0	0	18304	0	+
Nc1n[nH]c(-c2ccc(Br)cc2)c1Cl	0	0	0	0	0	0	-	-	-
CCOC(=O)c1c(N)c(C#N)c2n1CCCCC2	0	0	0	11	0	0	10284	0	+
CCn1c(SCC(=O)N(Cc2ccccc2)C2CCS(=O)(=O)C2)nc2ccccc2c1=O (stereo not drawn)	0	0	0	8.92	0	0	13696	-	+
O=C(NCCO)C(c1ccccc1)c1ccccc1	0	0	0	0	0	0	-	-	-
CCN1C(=O)N[C@@H](c2cccc(C(F)(F)F)c2)C(C(=O)OC)=C1C	-	-	-	-	-	0	-	-	-
